Measurements reported in ChEMBL document CHEMBL4152217, “Quinonoid compounds via reactions of lawsone and 2-aminonaphthoquinone with α-bromonitroalkenes and nitroallylic acetates: Structural diversity by C-ring modification and cytotoxic evaluation against cancer cells” (Eur J Med Chem, 2018).

What was measured:
[1] = tested on: HCT-116; assay: Cytotoxicity against human HCT116 cells assessed as reduction in cell viability after 72 hrs by MTT assay; assay type: functional, cell-based; settings: HCT-116, 72 h
Method in brief: (§1)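 MTT viability assay. Cancer lines grown in RPMI 1640 and L929 fibroblasts in DMEM, each with 10% FBS, 2 mM glutamine, penicillin/streptomycin, 37 °C, 5% CO2. PBMC were taken from healthy donors by density-gradient centrifugation, kept in RPMI with 20% FBS and stimulated with 2% phytohemagglutinin. Cells were exposed 72 h (0.01–27.32 µM). MTT 0.5 mg/mL for 3 h, absorbance read at 550 nm. IC50 with 95% CI from nonlinear regression; triplicate, ≥3 independent experiments.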

[2] = tested on: PBMC; assay: Cytotoxicity against human PBMC cells assessed as reduction in cell viability after 72 hrs by MTT assay
[3] = tested on: L929; assay: Cytotoxicity against mouse L929 cells assessed as reduction in cell viability after 72 hrs by MTT assay; assay type: cell-based; settings: L929, 72 h; method in brief: as §1
[4] = tested on: NCI-H460; assay: Cytotoxicity against human NCI-H460 cells assessed as reduction in cell viability after 72 hrs by MTT assay; settings: NCI-H460, 72 h
[5] = tested on: PC-3; assay: Cytotoxicity against human PC3 cells assessed as reduction in cell viability after 72 hrs by MTT assay; assay type: functional, cell-based; settings: PC-3, 72 h; method in brief: as §1
[6] = tested on: HL-60; assay: Cytotoxicity against human HL60 cells assessed as reduction in cell viability after 72 hrs by MTT assay; assay type: functional, cell-based; settings: HL-60, 72 h; method in brief: as §1
[7] = tested on: SF-295; assay: Cytotoxicity against human SF295 cells assessed as reduction in cell viability after 72 hrs by MTT assay; settings: SF-295, 72 h
[8] = tested on: Jurkat; assay: Cytotoxicity against human Jurkat cell viability after 72 hrs by MTT assay
[9] = tested on: OVCAR-8; assay: Cytotoxicity against human OVCAR8 cells assessed as reduction in cell viability after 72 hrs by MTT assay; settings: OVCAR-8, 72 h
[10] = tested on: MX1; assay: Cytotoxicity against human MX1 cells assessed as reduction in cell viability after 72 hrs by MTT assay; settings: MX1, 72 h

Row | Structure (SMILES) | IC50 [1] [µM] | IC50 [2] [µM] | IC50 [3] [µM] | IC50 [4] [µM] | IC50 [5] [µM] | IC50 [6] [µM] | IC50 [7] [µM] | IC50 [8] [µM] | IC50 [9] [µM] | IC50 [10] [µM]
1 | CCOC(=O)Cc1oc2c(c1-c1ccc(C)cc1)C(=O)c1ccccc1C2=O | > 13.4 | > 13.4 | > 13.4 | > 13.4 | > 13.4 | > 13.4 | > 13.4 | – | – | –
2 | CCOC(=O)Cc1c(-c2ccc(C)cc2)c2c(n1-c1ccc(OC)cc1)C(=O)c1ccccc1C2=O | > 10.4 | > 10.4 | > 10.4 | > 10.4 | > 10.4 | 3.36 | > 10.4 | – | – | –
3 | COc1ccc(-n2cc(-c3ccc(F)cc3)c3c2C(=O)c2ccccc2C3=O)cc1 | > 12.6 | > 12.6 | > 12.6 | > 12.6 | > 12.6 | > 12.6 | > 12.6 | – | – | –
4 | Cc1ccc(-c2cn(-c3cccc(Br)c3)c3c2C(=O)c2ccccc2C3=O)cc1 | > 13.2 | > 13.2 | > 13.2 | > 13.2 | > 13.2 | > 13.2 | > 13.2 | – | – | –
5 | CCOC(=O)Cc1oc2c(c1-c1cccs1)C(=O)c1ccccc1C2=O | 13.7 | > 27.3 | > 27.3 | 9.09 | > 27.3 | 5.91 | > 27.3 | – | – | –
6 | CCOC(=O)Cc1c(-c2ccc(OC)c(OC)c2)c2c(n1-c1ccc(Br)cc1)C(=O)c1ccccc1C2=O | > 17.4 | > 17.4 | > 17.4 | > 17.4 | > 17.4 | > 17.4 | 6.45 | – | – | –
7 | CCOC(=O)Cc1oc2c(c1-c1ccc(Cl)cc1)C(=O)c1ccccc1C2=O | > 12.7 | > 12.7 | > 12.7 | > 12.7 | > 12.7 | 10.2 | > 12.7 | – | – | –
8 | O=C1c2ccccc2C(=O)c2c(-c3cccc4ccccc34)coc21 | 6.17 | > 15.4 | 13 | 3.79 | 1.82 | 2.37 | 4.44 | 2.09 | 3.88 | 3.3
9 | CCCCn1cc(-c2ccc(Cl)cc2)c2c1C(=O)c1ccccc1C2=O | > 13.8 | – | > 13.8 | – | > 13.8 | > 13.8 | – | – | – | –
10 | CCOC(=O)Cc1oc2c(c1-c1ccccc1)C(=O)c1ccccc1C2=O | 12.5 | > 13.9 | > 13.9 | 8.86 | > 13.9 | 8.38 | > 13.9 | – | – | –
11 | CCOC(=O)Cc1c(-c2cccs2)c2c(n1-c1ccccc1)C(=O)c1ccccc1C2=O | > 11.3 | > 11.3 | > 11.3 | > 11.3 | > 11.3 | 2.63 | > 11.3 | – | – | –
12 | CCOC(=O)Cc1oc2c(c1-c1ccc(OC)cc1)C(=O)c1ccccc1C2=O | > 12.8 | > 12.8 | > 12.8 | > 12.8 | > 12.8 | > 12.8 | > 12.8 | – | – | –
13 | Cc1ccc(-c2cn(-c3ccc(Br)cc3)c3c2C(=O)c2ccccc2C3=O)cc1 | > 12.1 | > 12.1 | > 12.1 | > 12.1 | > 12.1 | > 12.1 | > 12.1 | – | – | –
14 | COc1ccc(-c2cn(-c3ccccc3)c3c2C(=O)c2ccccc2C3=O)cc1 | > 13 | > 13 | > 13 | > 13 | > 13 | > 13 | > 13 | – | – | –
15 | CCOC(=O)Cc1c(-c2ccccc2)c2c(n1-c1ccc(C)cc1)C(=O)c1ccccc1C2=O | > 11.1 | > 11.1 | > 11.1 | > 11.1 | > 11.1 | > 11.1 | > 11.1 | – | – | –
16 | CCOC(=O)Cc1oc2c(c1-c1ccc(OC)c(OC)c1)C(=O)c1ccccc1C2=O | 6.16 | > 11.9 | 8.47 | 7.53 | > 11.9 | 3.97 | > 11.9 | – | – | –
17 | COc1ccc(-c2coc3c2C(=O)c2ccccc2C3=O)cc1 | 5.78 | > 16.4 | > 16.4 | 6.34 | 4.96 | 4.31 | 4.99 | 3.81 | 6.01 | 5.59
18 | CCOC(=O)Cc1c(-c2ccc(OC)c(OC)c2)c2c(n1-c1cccc(Br)c1)C(=O)c1ccccc1C2=O | > 8.72 | > 8.72 | > 8.72 | > 8.72 | > 8.72 | > 8.72 | > 8.72 | – | – | –

Row | Structure (SMILES) | IC50 [1] [µM] | IC50 [2] [µM] | IC50 [3] [µM] | IC50 [4] [µM] | IC50 [5] [µM] | IC50 [6] [µM] | IC50 [7] [µM] | IC50 [8] [µM] | IC50 [9] [µM] | IC50 [10] [µM]
19 | O=C1c2ccccc2C(=O)c2c(-c3cccs3)coc21 | 5.17 | > 17.9 | > 17.9 | 5.67 | 4.85 | 3.28 | 4.96 | 4.21 | 5.39 | 4.92
20 | COc1ccc(-c2cn(-c3ccc(F)cc3)c3c2C(=O)c2ccccc2C3=O)cc1 | > 13.2 | > 13.2 | > 13.2 | > 13.2 | > 13.2 | > 13.2 | > 13.2 | – | – | –
21 | COc1ccc(-n2cc(-c3ccc(C)cc3)c3c2C(=O)c2ccccc2C3=O)cc1 | > 12.7 | > 12.7 | > 12.7 | > 12.7 | > 12.7 | > 12.7 | > 12.7 | – | – | –
22 | CCOC(=O)Cc1c(-c2cc(OC)c(OC)c(OC)c2)c2c(n1-c1cccc(Br)c1)C(=O)c1ccccc1C2=O | > 8.29 | > 8.29 | > 8.29 | > 8.29 | > 8.29 | > 8.29 | > 8.29 | – | – | –
23 | COc1ccc(-n2cc(-c3ccccc3)c3c2C(=O)c2ccccc2C3=O)cc1 | > 13.2 | > 13.2 | > 13.2 | > 13.2 | > 13.2 | > 13.2 | > 13.2 | – | – | –
24 | CCOC(=O)Cc1oc2c(c1-c1cc(OC)c(OC)c(OC)c1)C(=O)c1ccccc1C2=O | > 11.1 | > 11.1 | > 11.1 | > 11.1 | 8.61 | 4.01 | 10.3 | – | – | –
25 | CCOC(=O)Cc1oc2c(c1/C=C/c1ccccc1)C(=O)c1ccccc1C2=O | > 13 | > 13 | > 13 | > 13 | > 13 | 10.7 | > 13 | – | – | –
26 | CCOC(=O)Cc1oc2c(c1-c1ccco1)C(=O)c1ccccc1C2=O | > 14.3 | > 14.3 | > 14.3 | > 14.3 | > 14.3 | > 14.3 | > 14.3 | – | – | –
27 | COc1ccc(-n2cc(-c3ccco3)c3c2C(=O)c2ccccc2C3=O)cc1 | > 13.5 | > 13.5 | > 13.5 | > 13.5 | > 13.5 | > 13.5 | > 13.5 | – | – | –
28 | CCOC(=O)Cc1c(-c2ccc(OC)c(OC)c2)c2c(n1-c1ccc(Cl)cc1)C(=O)c1ccccc1C2=O | > 9.45 | > 9.45 | > 9.45 | > 9.45 | > 9.45 | > 9.45 | > 9.45 | – | – | –
29 | COc1ccc(-c2cn(-c3ccc(Cl)cc3)c3c2C(=O)c2ccccc2C3=O)cc1 | > 12.6 | > 12.6 | > 12.6 | > 12.6 | > 12.6 | > 12.6 | > 12.6 | – | – | –
30 | CCOC(=O)Cc1c(-c2ccc(C)cc2)c2c(n1-c1ccc(C)cc1)C(=O)c1ccccc1C2=O | > 10.8 | > 10.8 | > 10.8 | > 10.8 | > 10.8 | > 10.8 | > 10.8 | – | – | –
31 | CCOC(=O)Cc1c(-c2ccc(Cl)cc2)c2c(n1-c1ccc(OC)cc1)C(=O)c1ccccc1C2=O | > 10 | > 10 | > 10 | > 10 | > 10 | > 10 | > 10 | – | – | –
32 | Cc1ccc(-c2cn(-c3ccc(C)cc3)c3c2C(=O)c2ccccc2C3=O)cc1 | > 11.3 | > 11.3 | > 11.3 | > 11.3 | > 11.3 | > 11.3 | > 11.3 | – | – | –
33 | CCOC(=O)Cc1c(-c2ccco2)c2c(n1-c1ccccc1)C(=O)c1ccccc1C2=O | > 11.8 | > 11.8 | > 11.8 | > 11.8 | > 11.8 | > 11.8 | > 11.8 | – | – | –
34 | CCOC(=O)Cc1oc2c(c1-c1cccc3ccccc13)C(=O)c1ccccc1C2=O | > 12.2 | > 12.2 | > 12.2 | > 12.2 | > 12.2 | 6.69 | > 12.2 | – | – | –
35 | COc1ccc(-c2cn(-c3ccc(OC)cc3)c3c2C(=O)c2ccccc2C3=O)cc1 | > 12.2 | > 12.2 | > 12.2 | > 12.2 | > 12.2 | > 12.2 | > 12.2 | – | – | –
